Experimental data published in ChEMBL document CHEMBL5058577, “EUbOPEN Chemogenomics Library 2 (Multiplex)” (2022).

Tested on: Fibroblast
Experiment: Multiplex assay against human fibroblast
Assay type: toxicity, cell-based
Summary of the method: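 Cells were classed with CellPathfinder machine-learning gating, first as Hoechst high-intensity objects or normal cells, then (normal cells) as healthy, pyknosed or fragmented nuclei, and finally (pyknosed cells) as mitotic or apoptotic. Staining of live cells at seeding used Hoechst33342, BioTracker Green Microtubule Cytoskeleton Dye, MitoTracker Red and Annexin V Alexa Fluor 680, with imaging on a CQ1 microscope at 37°C and 5% CO2 after compound addition. Tubulin, mitochondrial-mass and membrane-permeability phenotypes are per cents of healthy-nucleus cells.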

[1] = 12 h, 1 µM, compound concentration 1 uM, replicate 1
[2] = 12 h, 1 µM, compound concentration 1 uM, replicate 2
[3] = 12 h, 10 µM, compound concentration 10 uM, replicate 1
[4] = 12 h, 10 µM, compound concentration 10 uM, replicate 2
[5] = 24 h, 1 µM, compound concentration 1 uM, replicate 1
[6] = 24 h, 1 µM, compound concentration 1 uM, replicate 2
[7] = 24 h, 10 µM, compound concentration 10 uM, replicate 1
[8] = 24 h, 10 µM, compound concentration 10 uM, replicate 2
[9] = 48 h, 1 µM, compound concentration 1 uM, replicate 1
[10] = 48 h, 1 µM, compound concentration 1 uM, replicate 2
[11] = 48 h, 10 µM, compound concentration 10 uM, replicate 1
[12] = 48 h, 10 µM, compound concentration 10 uM, replicate 2

COc1cc(OC2CCN(C(C)=O)CC2)ccc1C(=O)N1CCC(N2C(=O)OCc3ccccc32)CC1
Population Apoptotic (%) [1]: 41%
Population Fragmented Nuclei (%) [1]: 12%
Population Healthy Nuclei (%) [1]: 64%
Population Hoechst High Intensity Objects (%) [1]: 5%
Population Membrane Permeable-Phenotype (%) [1]: 2%
Population Mitochondria Different-Phenotype (%) [1]: 5%
Population Mitotic Cells (%) [1]: 58%
Population Normal (%) [1]: 94%
Population Pyknosed Nuclei (%) [1]: 22%
Population Tubulin-Different-Phenotype (%) [1]: 32%
Total Cell Count [1]: 157
Population Apoptotic (%) [2]: 40%
Population Fragmented Nuclei (%) [2]: 29%
Population Healthy Nuclei (%) [2]: 52%
Population Hoechst High Intensity Objects (%) [2]: 3%
Population Membrane Permeable-Phenotype (%) [2]: 0%
Population Mitochondria Different-Phenotype (%) [2]: 3%
Population Mitotic Cells (%) [2]: 59%
Population Normal (%) [2]: 96%
Population Pyknosed Nuclei (%) [2]: 17%
Population Tubulin-Different-Phenotype (%) [2]: 34%
Total Cell Count [2]: 159
Population Apoptotic (%) [3]: 52%
Population Fragmented Nuclei (%) [3]: 10%
Population Healthy Nuclei (%) [3]: 73%
Population Hoechst High Intensity Objects (%) [3]: 3%
Population Membrane Permeable-Phenotype (%) [3]: 0%
Population Mitochondria Different-Phenotype (%) [3]: 6%
Population Mitotic Cells (%) [3]: 48%
Population Normal (%) [3]: 96%
Population Pyknosed Nuclei (%) [3]: 16%
Population Tubulin-Different-Phenotype (%) [3]: 54%
Total Cell Count [3]: 161
Population Apoptotic (%) [4]: 37%
Population Fragmented Nuclei (%) [4]: 32%
Population Healthy Nuclei (%) [4]: 40%
Population Hoechst High Intensity Objects (%) [4]: 6%
Population Membrane Permeable-Phenotype (%) [4]: 2%
Population Mitochondria Different-Phenotype (%) [4]: 10%
Population Mitotic Cells (%) [4]: 62%
Population Normal (%) [4]: 93%
Population Pyknosed Nuclei (%) [4]: 28%
Population Tubulin-Different-Phenotype (%) [4]: 56%
Total Cell Count [4]: 134
Population Apoptotic (%) [5]: 63%
Population Fragmented Nuclei (%) [5]: 19%
Population Healthy Nuclei (%) [5]: 63%
Population Hoechst High Intensity Objects (%) [5]: 1%
Population Membrane Permeable-Phenotype (%) [5]: 0%
Population Mitochondria Different-Phenotype (%) [5]: 4%
Population Mitotic Cells (%) [5]: 36%
Population Normal (%) [5]: 98%
Population Pyknosed Nuclei (%) [5]: 17%
Population Tubulin-Different-Phenotype (%) [5]: 32%
Total Cell Count [5]: 170
Population Apoptotic (%) [6]: 48%
Population Fragmented Nuclei (%) [6]: 28%
Population Healthy Nuclei (%) [6]: 51%
Population Membrane Permeable-Phenotype (%) [6]: 5%
Population Mitochondria Different-Phenotype (%) [6]: 3%
Population Mitotic Cells (%) [6]: 51%
Population Pyknosed Nuclei (%) [6]: 19%
Population Tubulin-Different-Phenotype (%) [6]: 31%
Total Cell Count [6]: 155
Population Apoptotic (%) [7]: 36%
Population Fragmented Nuclei (%) [7]: 13%
Population Healthy Nuclei (%) [7]: 74%
Population Hoechst High Intensity Objects (%) [7]: 7%
Population Membrane Permeable-Phenotype (%) [7]: 1%
Population Mitochondria Different-Phenotype (%) [7]: 7%
Population Mitotic Cells (%) [7]: 63%
Population Normal (%) [7]: 92%
Population Pyknosed Nuclei (%) [7]: 11%
Population Tubulin-Different-Phenotype (%) [7]: 39%
Total Cell Count [7]: 172
Population Apoptotic (%) [8]: 43%
Population Fragmented Nuclei (%) [8]: 34%
Population Healthy Nuclei (%) [8]: 48%
Population Membrane Permeable-Phenotype (%) [8]: 3%
Population Mitochondria Different-Phenotype (%) [8]: 10%
Population Mitotic Cells (%) [8]: 56%
Population Pyknosed Nuclei (%) [8]: 17%
Population Tubulin-Different-Phenotype (%) [8]: 70%
Total Cell Count [8]: 145
Population Apoptotic (%) [9]: 40%
Population Fragmented Nuclei (%) [9]: 14%
Population Healthy Nuclei (%) [9]: 70%
Population Hoechst High Intensity Objects (%) [9]: 7%
Population Membrane Permeable-Phenotype (%) [9]: 0%
Population Mitochondria Different-Phenotype (%) [9]: 5%
Population Mitotic Cells (%) [9]: 59%
Population Normal (%) [9]: 92%
Population Pyknosed Nuclei (%) [9]: 14%
Population Tubulin-Different-Phenotype (%) [9]: 35%
Total Cell Count [9]: 160
Population Apoptotic (%) [10]: 58%
Population Fragmented Nuclei (%) [10]: 32%
Population Healthy Nuclei (%) [10]: 52%
Population Hoechst High Intensity Objects (%) [10]: 3%
Population Membrane Permeable-Phenotype (%) [10]: 4%
Population Mitochondria Different-Phenotype (%) [10]: 4%
Population Mitotic Cells (%) [10]: 41%
Population Normal (%) [10]: 96%
Population Pyknosed Nuclei (%) [10]: 15%
Population Tubulin-Different-Phenotype (%) [10]: 43%
Total Cell Count [10]: 163
Population Apoptotic (%) [11]: 57%
Population Fragmented Nuclei (%) [11]: 10%
Population Healthy Nuclei (%) [11]: 79%
Population Hoechst High Intensity Objects (%) [11]: 5%
Population Membrane Permeable-Phenotype (%) [11]: 0%
Population Mitochondria Different-Phenotype (%) [11]: 13%
Population Mitotic Cells (%) [11]: 42%
Population Normal (%) [11]: 94%
Population Pyknosed Nuclei (%) [11]: 9%
Population Tubulin-Different-Phenotype (%) [11]: 51%
Total Cell Count [11]: 155
Population Apoptotic (%) [12]: 56%
Population Fragmented Nuclei (%) [12]: 36%
Population Healthy Nuclei (%) [12]: 51%
Population Hoechst High Intensity Objects (%) [12]: 3%
Population Membrane Permeable-Phenotype (%) [12]: 3%
Population Mitochondria Different-Phenotype (%) [12]: 10%
Population Mitotic Cells (%) [12]: 43%
Population Normal (%) [12]: 96%
Population Pyknosed Nuclei (%) [12]: 12%
Population Tubulin-Different-Phenotype (%) [12]: 69%
Total Cell Count [12]: 134
